This is a sample that favours compounds with a hit; in the whole collection about 0.72% have one here.
hIAP block: human IAP inhibition | 330,000 tested, 0.12% active | inhibition, % at 10 µM | purified IAP, CDP-Star luminescence, 30 min | P09923;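 active = inhibition reaching a set limit with compound at 10 µM in the primary screen, cut at about 35% in these data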;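 also: plate controls were DMSO wells with enzyme for no effect and no-enzyme buffer wells for full effect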
Target sequence (P09923 whole entry, looked up): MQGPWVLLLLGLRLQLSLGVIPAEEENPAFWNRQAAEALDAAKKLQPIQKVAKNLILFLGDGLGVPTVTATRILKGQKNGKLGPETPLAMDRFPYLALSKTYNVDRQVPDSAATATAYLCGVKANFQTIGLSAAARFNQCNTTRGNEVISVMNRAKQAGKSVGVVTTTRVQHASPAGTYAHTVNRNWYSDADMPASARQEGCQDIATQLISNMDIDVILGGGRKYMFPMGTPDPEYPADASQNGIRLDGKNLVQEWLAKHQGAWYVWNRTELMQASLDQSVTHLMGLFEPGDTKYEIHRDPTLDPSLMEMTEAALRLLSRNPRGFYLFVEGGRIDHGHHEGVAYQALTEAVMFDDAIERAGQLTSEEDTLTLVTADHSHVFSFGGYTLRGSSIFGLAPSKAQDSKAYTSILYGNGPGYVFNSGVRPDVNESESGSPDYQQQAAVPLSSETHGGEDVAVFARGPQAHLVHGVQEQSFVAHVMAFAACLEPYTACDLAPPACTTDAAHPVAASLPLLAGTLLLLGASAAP
bIAP inh: blocks bovine intestinal alkaline phosphatase activity; purified bovine IAP, CDP-star luminescence, 30 min; inhibition, % at 20 µM; 190,000 tested, under 10 active;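 active = over 50% inhibition of intestinal alkaline phosphatase at 20 µM in the single-dose screen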
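System: purified bovine intestinal alkaline phosphatase (IAP) enzyme; Input: IAP diluted 1/65,000,000 in the well; Measured by: CDP-star luminescence signal; Compound dosing: 20 µM single dose; Incubation: 30 min reaction at room temperature.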
hIAP act: human IAP activation; 330,000 tested, 0.16% active; activation factor at 10 µM; purified human IAP, CDP-Star luminescence, 30 min; hits give high values; 1 = vehicle-only enzyme, 0 = enzyme-free background; P09923; AID 2524;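 active = activation factor of the enzyme at least 2-fold when tested at 20 µM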
bIAP activator: intestinal alkaline phosphatase (bovine) activation | AID 1016 | purified bovine IAP, CDP-star luminescence, 30 min; hits give high values; fold of DMSO-control signal, blank-subtracted | 200,000 tested, 0.17% active | activation factor at 20 µM;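 active = activation factor of 2 or more at 20 µM, a signal rise over negative controls twice the positive control's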
mIAP inh: mouse IAP inhibition; 330,000 tested, 0.2% active; purified mouse IAP, CDP-Star luminescence, 30 min; AID 2806; inhibition, % at 10 µM;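 active = inhibition of at least 40% at 10 µM in the primary screen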;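 also: plate controls were DMSO with enzyme for no effect and no enzyme wells for full effect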
mIAP activ: increases mouse intestinal alkaline phosphatase activity | activation factor at 10 µM | muIAP, CDP-Star luminescence, 30 min; hits give high values; 1 = vehicle-only enzyme signal, 0 = enzyme-free wells | AID 2805 | 330,000 tested, 0.24% active;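 active = activation factor of at least 2 at 20 µM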
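System: Mouse IAP enzyme | Also added: CDP-Star substrate | Dosing: Compounds dispensed in DMSO | Schedule: 30 min enzyme-substrate-compound incubation at room temperature | Technique: Chemiluminescence readout | Control set: DMSO-only wells and no-enzyme negative control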
hIAP act conf: human IAP activation confirmation; shares compounds with hIAP act; purified IAP, CDP-Star luminescence, 30 min; hits give low values; activation (%Activity, negative = activation), % at 8.3 µM; 880 tested, 10% active; AID 434926;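 active = at least twofold enzyme activation in any of six single-dose repeats, which the averaged readout prints as negative percent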
Starred values were filed as active, the others as inactive; x = no result shown.

SMILES | hIAP block | bIAP inh | hIAP act | bIAP activator | mIAP inh | mIAP activ | hIAP act conf
COc1ccc(/C=C/c2nc(-c3ccccc3O)n[nH]2)cc1OC | -64 | 18 | 1.6 | 0.8 | 11 | 0.89 | x
Cc1cccc(Nc2nc(-c3ccc(O)c(O)c3)cs2)n1 | 20 | x | 0.81 | x | 33 | 0.67 | x
Oc1ccc(-c2nc3c4c(ncn3n2)-c2ccccc2CC42CCCC2)cc1 | 16 | 11 | 0.84 | 0.9 | 0 | 1 | x
COc1ccccc1CN(C(=O)CNC(=O)c1ccco1)C(C(=O)NCC1CCCO1)c1ccccc1 (stereo unspecified) | -2 | x | 1 | x | -5 | 1.1 | x
COC(=O)CCC(=O)Nc1ccc(Cl)c(Cl)c1 | 8 | 16 | 0.92 | 0.8 | 3 | 0.97 | x
O=C(NCC1CCCO1)C(=O)N/N=C/c1cc(Cl)ccc1O (stereo unspecified) | -100 | x | 2* | x | -8 | 1.1 | -16
Fc1c(CSC(=S)N2CCOCC2)cccc1CSC(=S)N1CCOCC1 | 14 | x | 0.86 | x | 11 | 0.89 | x
CN1C(=O)C(=O)/C(=C(/O)c2ccc(Br)cc2)C1c1ccc(Cl)cc1 (stereo unspecified) | 41* | x | 0.59 | x | 7 | 0.93 | 5
COc1cccc(C(=O)Nc2cccc3ccccc23)c1 | 14 | x | 0.85 | x | 1 | 0.99 | x
Cc1ccc2nc(CCc3nc4ccc(C)cc4[nH]3)[nH]c2c1 | -133 | x | 2.3* | x | -6 | 1.1 | -5
Cc1cccn2c(=O)c3cc(C(=O)NC4CCCC4)c(=N)n(C4CCCCC4)c3nc12 | 36* | x | 0.64 | x | -8 | 1.1 | -122*
CCCNS(=O)(=O)c1ccc(CCC(=O)NCc2ccco2)cc1 | -141 | 7 | 2.4* | 0.9 | 1 | 0.99 | 11
CC(=O)NC(NC(=S)Nc1ccc(C)cc1C)C(Cl)(Cl)Cl (stereo unspecified) | 1 | x | 0.99 | x | -14 | 1.1 | x
NS(=O)(=O)c1ccc2nc(NC(=O)c3ccc4ncsc4c3)sc2c1 | 36* | x | 0.64 | x | -4 | 1 | -19
Cc1cccc(C(=O)NNC(=O)CCCCC(=O)NNC(=O)c2cccc(C)c2)c1 | -144 | x | 2.4* | x | -7 | 1.1 | -4
Cc1ccc(O)c(/C=N/NC(=O)C2=NNC(c3ccccc3)(c3ccccc3)C2)c1 | x | -6 | x | 1.1 | x | x | x
Cc1ccc(-n2c(Cc3ccccc3)nnc2SCC(=O)NNC(=O)Cc2ccccc2)cc1 | -100 | -57 | 2* | 1.6 | 1 | 0.99 | -1
O=C1CC(c2ccccc2F)c2cc3c(cc2N1)CCC3 (stereo unspecified) | -220 | 3 | 3.2* | 1 | -16 | 1.2 | -11
N#C/C(=C\c1ccccc1)C(=O)NC(=O)Oc1ccccc1 | 38* | 5 | 0.62 | 0.9 | -3 | 1 | -6
Cc1ccc(OCC(=O)Nc2cccc(O)c2)cc1C | 5 | -4 | 0.95 | 1 | 6 | 0.94 | x
COc1ccc(CCNC(=O)c2cc(-c3ccc(C)cc3O)n[nH]2)cc1OC | -115 | -50 | 2.1* | 1.5 | -46 | 1.5 | -63
NNC(=S)Nc1ccc(S(=O)(=O)N2CCOCC2)cc1 | 1 | x | 0.99 | x | 7 | 0.93 | x
COc1cc(/C=N\NS(=O)(=O)c2ccccc2)cc(OC)c1OC | 37* | x | 0.63 | x | -6 | 1.1 | 31
COc1ccc2nc(N3CCC(O)CC3)c(C#N)cc2c1 | 35* | -44 | 0.65 | 1.4 | -4 | 1 | 20
Nc1nc(SCC(=O)Nc2ccc(OC(F)(F)F)cc2)[nH]c(=O)c1NC(=O)c1ccc(Br)o1 | -18 | x | 1.2 | x | 2 | 0.98 | x
SMILES | hIAP block | bIAP inh | hIAP act | bIAP activator | mIAP inh | mIAP activ | hIAP act conf
O=S(=O)(Nc1ccc2c(c1)OCCO2)c1ccc(Br)s1 | -106 | 12 | 2.1* | 0.9 | 6 | 0.94 | 4
O=C(CN1CCN(C(=O)C2CCCO2)CC1)Nc1cc(C(F)(F)F)ccc1Cl (stereo unspecified) | -29 | x | 1.3 | x | -5 | 1.1 | x
COc1ccc(CN(CCNC(=O)CCCCC(=O)NCCN(Cc2ccc(OC)cc2)C(C)C)C(C)C)cc1 | 41* | x | 0.59 | x | -16 | 1.2 | 18
COc1ccc(NC(=O)c2cc(-c3cc(C)c(C)cc3O)n[nH]2)c(OC)c1 | -112 | x | 2.1* | x | -4 | 1 | -19
CCN(CC)S(=O)(=O)c1ccc(N2CCCCC2)c(NC(=O)C2CCN(C(=O)c3ccc(F)cc3)CC2)c1 | -2 | x | 1 | x | -9 | 1.1 | x
COc1cccc(NC(=S)NC2CC3CCCC(C2)N3C2CCCC2)c1 (stereo unspecified) | -24 | -22 | 1.2 | 1.2 | -30 | 1.3 | x
O=C(NCC1CCCO1)c1ccc(Br)s1 (stereo unspecified) | 40* | x | 0.6 | x | 2 | 0.98 | 9
COc1ccc2[nH]c(C(=O)N/N=C/c3ccc(O)cc3O)cc2c1 | -104 | x | 2* | x | 18 | 0.82 | -9
COc1ccc(S(=O)(=O)N(CC(=O)N2CCOCC2)Cc2ccccc2)cc1 | -216 | 16 | 3.2* | 0.8 | 6 | 0.94 | -3
O=c1c(O[C@H]2O[C@@H](CO)[C@H](O)[C@@H](O)[C@@H]2O)c(-c2ccc(O)cc2)oc2cc(O)cc(O)c12 | 2 | x | 0.98 | x | -3 | 1 | x
Fc1ccc(CNC(=S)NCc2ccc(F)cc2)cc1 | -3 | x | 1 | x | -48 | 1.5 | x
COn1c(-c2ccc(Cl)cc2)nc2ccc(Cl)cc21 | -2 | 8 | 1 | 0.9 | 3 | 0.97 | x
O=C(Nc1cc(-c2ccccc2)[nH]n1)c1ccccc1F | -16 | x | 1.2 | x | -7 | 1.1 | x
Cc1ccc(Nc2nc(CSc3n[nH]c(N)n3)cs2)cc1 | -54 | x | 1.5 | x | 9 | 0.91 | x
O=C(COC(=O)/C=C/c1ccc2c(c1)OCO2)NCc1ccccc1 | -14 | x | 1.1 | x | -10 | 1.1 | x
Cc1ccccc1N1CCN(C(=O)c2ccccc2NC(=O)/C=C\C(=O)O)CC1 | 37* | 10 | 0.63 | 0.9 | -1 | 1 | 5
COc1ccc(CCNC(=O)c2nn(C)cc2Cl)cc1 | -11 | 10 | 1.1 | 0.9 | -1 | 1 | x
COc1ccc(C)cc1NC(=S)NNC(=O)c1ccccc1Cl | -110 | -32 | 2.1* | 1.3 | 14 | 0.86 | 2
COc1cc(CSc2ncn[nH]2)c(OC)cc1CSc1ncn[nH]1 | -172 | -20 | 2.7* | 1.2 | 12 | 0.88 | -12
Cc1nc(-c2ccc(S(=O)(=O)N3CCCN(CCc4ccccc4)CC3)s2)cs1 | -127 | x | 2.3* | x | 13 | 0.87 | -3
CCOc1cccc2sc(Nc3nc4ccc(NC(C)=O)cc4s3)nc12 | -108 | -14 | 2.1* | 1.1 | -39 | 1.4 | 9
CCOC(=O)N1CCN(C(=O)COC(=O)CSc2ccc([N+](=O)[O-])cc2)CC1 | 0 | x | 0.99 | x | 6 | 0.94 | x
CCn1c(C)nc2cc(C(=O)N/N=C/c3cccc(O)c3O)ccc21 | -160 | -74 | 2.6* | 1.7 | 9 | 0.91 | -43*
